Experimental data gathered from unrelated publications.
Compare with care: the assays were run in different laboratories.
Route: oral

SMILES | test system | conditions | bioavailability
CC1(C)CCN(c2c(C#N)c(=O)[nH]c3cccnc23)CC1 | male Wistar rat, plasma |  | 61%
Oc1c(-n2ccnc2)cnn1-c1cc(N2CCCCC2)ncn1 | rat, plasma | 30 mg/kg | 39%
C#Cc1cnc2nc(O)n(C(CC)CC)c2n1 | Sprague-Dawley rat, plasma | 1 mg/kg | > 90%
Oc1c(-n2ccnn2)cnn1-c1cc(N2CCOCC2)ncn1 | rat, plasma | 30 mg/kg | 34%
C=CC(=O)Nc1cc(Nc2nccc(Nc3cc(Cl)c(F)cc3C(C)(C)O)n2)c(OC)cc1N1CC[C@@H](N(C)C)C1 | Wistar rat, plasma | 3 mg/kg | 39.6%
Cl.Clc1ccc2c(c1)nc(N1CCNCC1)n2Cc1ccccc1 | rat, plasma | 5 mg/kg | 42%
Cc1cc(C(=O)O)nc(N2C[C@H]3C[C@@H](c4ccccc4C(F)(F)F)C[C@H]3C2)n1 | Sprague-Dawley rat, plasma | 12.7 µmol/kg, single dose | > 100%
N#Cc1ccc(-c2ccc(C[C@@H](C#N)NC(=O)[C@@H]3CCCCN3)cc2)cc1 | Sprague-Dawley rat, plasma | 3 mg/kg | 80%
CCOC(=O)[C@@]12C[C@@H]1[C@@H](n1ccc3c(NC)nc(C#Cc4ccc(Cl)s4)nc31)[C@H](O)[C@@H]2O | male Sprague-Dawley rat, plasma | 3 mg/kg | 92.3%
N#C[C@]1(CO)O[C@@H](n2cnc3c(=O)[nH]c(N)nc32)C[C@@H]1O | male Sprague-Dawley rat, plasma | 1 mg/kg | ~70%
COc1c(C#N)ccnc1N1C2CCC1CN(C(=O)c1cccnc1-n1cccn1)C2 | rat, plasma | 30 mg/kg | 8.5%
COc1ccc2c(=O)oc3c(OC)cc(CC(O)CN(C)C)c4c(=O)oc1c2c34 (centres unmarked) | rat, plasma |  | ~37%
Oc1c(Br)cc(Cl)c2cccnc12 | Sprague-Dawley rat, plasma | 20 mg/kg | 39%
Cc1cn(-c2cc(NC(=O)c3cccc(-c4ccc5nc(NC(=O)C6CC6)sc5n4)c3)cc(C(F)(F)F)c2)cn1 | rat, serum | 2 mg/kg | 4.7%
CNC(=O)c1cccc(-c2ccc(O[C@H]3O[C@H](CO)[C@@H](O)[C@H](O)[C@@H]3O)c(C)c2)c1 | male Sprague-Dawley rat, plasma | 10 mg/kg, single dose | 1.34%
Cn1cc(-c2cc(N3CCCS3(=O)=O)ccc2Oc2ccc(F)cc2F)c2c(F)c[nH]c2c1=O | Sprague-Dawley rat, plasma | 3 mg/kg | 20 to 30%
Cc1c(-c2ccccc2)cccc1N1C(=O)c2cc(CN[C@H](C(=O)O)C(C)O)c(OCc3cccc(C#N)c3)cc2C1=O (some centres unmarked) | Sprague-Dawley rat, plasma | 50 mg/kg | 0.31%
